Compounds with a hit are over-represented: about 3.4% of the library has one in this group of screens.
MC4R ag barr = agonists of human melanocortin 4 receptor (MC4R) beta-arrestin | P32245 | U2OS MC4R beta-arrestin complementation, luminescence; percent of melanotan II response, DMSO zero | activation, % at 8.9 µM | hit rate 0.98% among 360,000;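 active means activation above a per-plate cutoff, the mean activation of sample wells on that plate plus 3 SD, cut at about 8% in these data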
beta cell repl = induces beta-cell replication in MIN6 cells; MIN6 cells proliferation, ATPlite luminescence, 48 h; cells starved in 0.2% serum; 100% = growth in 10% serum; proliferation, % at 10 µM; hit rate 0.29% among 330,000; AID 2380;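 active means compounds whose signal lies at least 3.5 SD above the mean of all wells on their plate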
ANO1 activ = activates or potentiates the mouse TMEM16A chloride channel; HEK293 TMEM16A/YFP-H148Q/I152L, iodide quench fluorescence; stronger effect = lower value; B-score at 10 µM; Q8BHY3; AID 623877; hit rate 0.3% among 340,000;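 active means fluorescence-ratio B-score plate-corrected deviation score at least 3 library SD below zero, with starting fluorescence score within 5 deviations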;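 further: channel opened by trigger with iodide after compound preincubation; score built on the fluorescence ratio of max minus min over baseline; more negative score means more quench and so TMEM16A activation or potentiation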
MC4R antag cAMP = antagonists of human melanocortin 4 receptor (MC4R); MC4R-expressing cells, MTII-stimulated cAMP, LANCE TR-FRET; inhibition, % at 6.5 µM; hit rate 0.48% among 360,000; AID 540295;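 active means inhibition above its plate's cutoff, the mean of tested wells on that plate plus 3 SD, cut at about 29% in these data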
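Material – human MC4R-expressing U2OS cells · Repeats – no replicates · Detection – TR-FRET with Eu-cAMP and labeled anti-cAMP, 671 nm · Times – compound 30 min, challenge 1 h, detection 1 h · Compound – single nominal compound dose of 6.5 µM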
TMEM16A inh = inhibitors of mouse TMEM16A calcium-activated chloride channel. Q8BHY3. HEK293 TMEM16A/YFP iodide influx fluorescence, ionomycin. normalized B-score (activity score, 25-100; higher = stronger inhibition) at 10 µM. hit rate 1.2% among 310,000. AID 588511;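 active means ratio plate-corrected score three or more library SD toward inhibition, starting fluorescence score within five deviations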;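 further: score derived from kinetic fluorescence span divided by baseline fluorescence per well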
m5-HT2A agonist = activates the mouse 5-HT2A serotonin receptor | AID 624169 | hit rate 0.66% among 360,000 | CHO-K1 mHTR2A beta-arrestin complementation, luminescence; percent of 30 µM serotonin response | P35363 | activation, % at 7.6 µM;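 active means activation above a run cutoff, the mean activation of all tested compounds plus 3 SD, cut at about 14% in these data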
Target sequence (P35363 whole entry, looked up): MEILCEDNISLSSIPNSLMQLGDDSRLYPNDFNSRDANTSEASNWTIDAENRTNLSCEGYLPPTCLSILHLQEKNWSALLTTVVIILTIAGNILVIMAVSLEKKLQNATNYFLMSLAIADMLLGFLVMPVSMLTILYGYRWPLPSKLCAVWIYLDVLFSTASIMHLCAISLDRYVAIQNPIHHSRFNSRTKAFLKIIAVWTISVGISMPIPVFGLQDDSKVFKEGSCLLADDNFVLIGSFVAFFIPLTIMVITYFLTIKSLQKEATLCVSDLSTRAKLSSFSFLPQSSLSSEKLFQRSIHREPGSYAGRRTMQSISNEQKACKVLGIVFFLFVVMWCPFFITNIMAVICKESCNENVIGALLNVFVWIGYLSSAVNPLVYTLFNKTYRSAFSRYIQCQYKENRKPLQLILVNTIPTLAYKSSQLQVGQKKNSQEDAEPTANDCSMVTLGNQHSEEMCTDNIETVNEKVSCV
cAMP nonselect = nonselective cAMP signaling inhibitor, MC4R antagonist counter-screen; shares compounds with MC4R antag cAMP; parental U2OS, forskolin cAMP, LANCE TR-FRET; inhibition, % at 6.5 µM; hit rate 26% among 1,600;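 active means mean inhibition over triplicates above the low-control well mean plus 3 SD, set per campaign, cut at about 13% in these data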;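 further: signal is single emission at 671 nm which falls as cellular cAMP rises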
MC4R cAMP antag = human MC4R cAMP antagonism confirmation. hit rate 27% among 1,600. shares compounds with MC4R antag cAMP. AID 602195. inhibition, % at 6.5 µM. MC4R-expressing cells, MTII-stimulated cAMP, TR-FRET; in the data active means inhibition above about 29%
Numbers stand for hits; – = inactive; · = no result shown; + = active, no number.

SMILES | MC4R ag barr | beta cell repl | ANO1 activ | MC4R antag cAMP | TMEM16A inh | m5-HT2A agonist | cAMP nonselect | MC4R cAMP antag
COc1ccc(F)cc1S(=O)(=O)Nc1cc2c3c(c1)CC(=O)N3CCC2 | – | – | – | – | – | – | · | ·
CCCNC(=O)C[C@H]1C[C@H]2c3cc(NC(=O)Nc4ccc(F)cc4)ccc3O[C@H]2[C@@H](CO)O1 | – | · | · | – | · | – | · | ·
CC(CCc1ccccc1)NC(=O)CN1CCSc2ccccc21 (centres undefined) | – | – | – | 31 | – | – | – | –
N#Cc1ccc(-c2nc3c4ccccc4ccn3c2Cc2cccc(Cl)c2)cc1 | · | · | · | · | · | – | · | ·
CC(=O)c1ccc(S(=O)(=O)N(C)CC(=O)NCC2CCCCC2)cc1 | – | – | – | – | – | – | · | ·
CSc1ccccc1-c1n[nH]c(=S)o1 | – | – | – | 90 | · | – | 50 | 94
Cc1cc2cc3c(cc2nc1SCC(=O)OC(C)C)OCCO3 | – | – | – | – | – | – | · | ·
COc1cc(OC)cc(C(=O)NC(=S)Nc2ccc3c4c(cccc24)CC3)c1 | – | – | – | – | – | – | · | ·
CCCC1=NN2C(=N)/C(=C\c3ccc(OCCOc4ccc(NC(C)=O)cc4)c(OC)c3)C(=O)N=C2S1 | – | – | – | – | – | – | · | ·
O=C(COC(=O)c1ccc(Br)cc1)NCc1ccccc1 | – | – | – | – | – | – | · | ·
CC(C)(C)OC(=O)NCCCCCNC(=O)c1nc[nH]c1C(=O)NCC(=O)OCc1ccccc1 | – | – | – | 46 | · | – | – | –
O=C(NCC(=O)N1CCN(S(=O)(=O)/C=C/c2ccccc2)CC1)c1ccc(Cl)cc1 | – | – | – | 31.1 | – | – | – | –
O=C(Nc1ccccc1)OC1CCC2CC1CCC2OC(=O)Nc1ccccc1 (centres undefined) | – | – | – | 32.2 | – | – | – | 32.5
CC1(C(=O)NS(=O)(=O)Cc2cccc(Cl)c2)CCN1C(=O)Cc1ccc(-c2ccccc2)cc1 (centres undefined) | – | · | · | – | · | – | · | ·
CCc1ccc(CNc2ccc3c(c2)ncn3C(C)(C)C)cc1 | – | – | – | – | – | – | · | ·
CCOC(=O)c1c(C)[nH]c(C(=O)Cn2nnc(-c3ccccc3Cl)n2)c1C | – | – | – | – | – | – | · | ·
CN(C)C(=O)c1cccc(-c2cnc3c(NC=O)cc(-c4cccc(F)c4)cn23)c1 | – | · | · | – | · | – | · | ·
O=C(c1ccc2ccccc2c1)N1CCN(Cc2ccccc2)CC1 | – | – | – | – | – | – | · | ·
CSc1nc(C)cc(Oc2ccc(OCC(N)=O)nn2)n1 | – | – | – | – | – | – | · | ·
O=C(COC(=O)[C@H](Cc1ccccc1)NC(=O)c1ccco1)NC(c1ccccc1)c1ccccc1 | – | – | – | 31.9 | – | – | 19.8 | 36.0
COC(=O)CSc1nnc(-c2ccc(S(=O)(=O)NCc3cccs3)cc2)o1 | – | – | – | 43 | – | – | 17 | 44
COc1ccc(C(=O)N2CCCC(Nc3ccc(F)cc3)C2)c(OC)c1 (centres undefined) | – | – | – | – | – | – | · | ·
COc1ccc(-c2sc3cc(OC)ccc3c2-c2ccc(OCCN3CCCCC3)cc2)cc1 | · | · | · | · | · | – | · | ·
CC(=O)Nc1ccc(-c2ccnc3c2CC(C(=O)Nc2cccc(N(C)C)c2)O3)cc1 (centres undefined) | – | · | · | – | · | – | · | ·
COc1ccc(/C=C2\C(=O)N(c3c(Cl)cc(Cl)cc3Cl)N=C2NC(=O)c2cccc([N+](=O)[O-])c2)cc1 | – | · | – | 32 | – | – | – | –
SMILES | MC4R ag barr | beta cell repl | ANO1 activ | MC4R antag cAMP | TMEM16A inh | m5-HT2A agonist | cAMP nonselect | MC4R cAMP antag
O=C(/C=C/c1ccccc1[N+](=O)[O-])OCC(=O)N1CCN(c2ccccc2)CC1 | – | · | · | – | · | – | · | ·
Cc1cc(C)c(NC(=O)C2=CCN(S(=O)(=O)c3ccc(F)cc3)CC2)c(C)c1 | – | – | – | – | – | – | · | ·
CC(c1ccccc1)n1c(SCC(=O)N2CC(=O)Nc3ccccc32)nc2ccccc2c1=O (centres undefined) | – | – | – | 33 | – | – | – | –
Cc1ccc(NC2=C(CC(=O)O)C(c3ccccc3)N(c3ccc(C)cc3)C2=O)cc1 (centres undefined) | – | – | – | 31 | – | – | – | –
CC(NC(=O)CN(c1cccc(C(F)(F)F)c1)S(=O)(=O)c1ccc(Cl)c([N+](=O)[O-])c1)c1ccccc1 (centres undefined) | – | – | – | 31.2 | – | – | 13.8 | 41.9
O=C(c1ccc(CSc2nc3ccncc3[nH]2)cc1)N1CCCCCC1 | – | – | – | – | – | – | · | ·
CNc1ccc(-c2ccccc2CO)cn1 | – | · | · | – | · | – | · | ·
COc1ccc(C(=O)N/C(=C\c2ccc3c(c2)OCO3)C(=O)NCCc2nc3ccccc3[nH]2)cc1 | – | – | – | 29 | – | – | – | –
COc1cc(NC(=O)c2n[nH]c(=O)c3ccccc23)cc(OC)c1 | – | – | – | – | – | – | · | ·
COC(=O)[C@]12CCCCC=C1N(CCc1ccc(OC)c(OC)c1)C(=O)[C@H](CC(=O)NCc1cccs1)C2 | · | · | · | · | · | – | · | ·
CCN(C(=O)COC(=O)CSc1ccc(C(N)=O)cc1[N+](=O)[O-])C1CCCCC1 | – | – | – | 33 | – | – | – | 30
CC(C)Nc1nc(Cl)nc(N(C#N)CN2C(=O)c3ccccc3S2(=O)=O)n1 | – | – | – | 46 | – | – | 14 | 37
O=S1c2ccccc2Sc2ccccc21 | – | · | – | – | · | – | · | ·
Cc1cc(C)c(NC(=O)c2cccc(NC(=O)c3ccco3)c2)c(C)c1 | – | – | – | 30 | – | – | – | –
CCCN(CC(=O)Nc1ccccc1C)C(=O)C1CCN(S(=O)(=O)c2ccc(C)c(C)c2)CC1 | – | · | · | – | · | – | · | ·
CSc1nnc(N2C(=O)C(O)=C(C(=O)c3ccc(C)o3)C2c2ccc(C)cc2)s1 (centres undefined) | – | – | -4.8 | + | – | – | 52 | 88
O=C(O)CCn1c(-c2ccccn2)nc2ccccc21 | – | – | – | 29.4 | – | – | – | –
O=[N+]([O-])c1ccc(Sc2cccc[n+]2[O-])c2nonc12 | – | · | -4.9 | 48 | · | – | 42 | 60
Cc1nc2c(sc3nc(N4CCOCC4)c4c(c32)CC(C)(C)OC4)c(-c2ccccc2)c1C(=O)O | – | – | – | 40.4 | – | – | – | –

Screens: PubChem, several laboratories
